According to article PMC3270411 (Chemistry & biology, 2012):
Like-named read-outs stand apart in the source and are kept apart here.

How the values were obtained:
Type in all cases: cell-based
CK1d,CK1e = experiment: KiNativ cellular kinase profiling; details: A375 cells, 1 μM, 3 hours, labeling site Lys2
GSK3B = GSK3B (Homo sapiens, UniProt P49841); experiment: KiNativ cellular kinase profiling; details: for Percent inhibition of kinase labeling by ATP-biotin: A375 cells, 1 μM, 3 hours, GSK3B, labeling site Lys2; for inhibition at 1 µM: A-375, read-out: Percent inhibition of kinase labeling by ATP-biotin
[1] = system: c-Jun phosphorylation (pSer73) in HeLa cells; experiment: LanthaScreen TR-FRET c-Jun phosphorylation assay in HeLa cells; details: read-out: p-c-Jun EC50 (nM) Hela
Summary of the method: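 HeLa cells stably expressing GFP-c-Jun(1–79), 10,000/well in Opti-MEM with 0.5% charcoal/dextran-treated FBS, 25 mM Hepes pH 7.3, no phenol red; overnight. Pretreated 90 min with compound, then 30 min with 5 ng/ml TNF-α. Lysed in buffer containing 2 nM terbium anti-c-Jun pSer73 antibody; 60 min equilibration at room temperature. TR-FRET: excitation 340 nm, ratio Em 520/Em 490.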

MARK2,MARK3 = experiment: KiNativ cellular kinase profiling; details: A375 cells, 1 μM, 3 hours; MARK2,MARK3, labeling site Lys2
MARK2 = MARK2 (Homo sapiens, UniProt Q7KZI7); experiment: KiNativ cellular kinase profiling; details: for Percent inhibition of kinase labeling by ATP-biotin: A375 cells, 1 μM, 3 hours, MARK2, labeling site Lys1; for inhibition at 1 µM: A-375, read-out: Percent inhibition of kinase labeling by ATP-biotin
AurA = target: T1, AurA (Homo sapiens, UniProt O14965); experiment: KiNativ cellular kinase profiling; details: for Percent inhibition of kinase labeling by ATP-biotin: A375 cells, 1 μM, 3 hours, AurA, labeling site Lys2; for inhibition at 1 µM: A-375, read-out: Percent inhibition of kinase labeling by ATP-biotin
T1 sequence (O14965 1-403): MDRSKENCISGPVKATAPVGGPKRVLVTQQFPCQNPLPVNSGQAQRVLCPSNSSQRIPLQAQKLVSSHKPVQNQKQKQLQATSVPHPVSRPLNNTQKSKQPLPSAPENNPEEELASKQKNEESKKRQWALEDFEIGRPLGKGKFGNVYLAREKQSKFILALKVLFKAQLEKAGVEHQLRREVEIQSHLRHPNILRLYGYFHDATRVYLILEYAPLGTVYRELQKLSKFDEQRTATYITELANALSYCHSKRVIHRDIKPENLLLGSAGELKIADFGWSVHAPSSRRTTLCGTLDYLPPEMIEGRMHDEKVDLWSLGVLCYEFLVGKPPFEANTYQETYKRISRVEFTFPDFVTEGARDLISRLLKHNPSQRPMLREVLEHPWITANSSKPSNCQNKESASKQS

ZC2/TNIK = ZC2/TNIK (Homo sapiens, UniProt Q9UKE5); experiment: KiNativ cellular kinase profiling; details: for Percent inhibition of kinase labeling by ATP-biotin: A375 cells, 1 μM, 3 hours, ZC2/TNIK, labeling site Lys1; for inhibition at 1 µM: A-375, read-out: Percent inhibition of kinase labeling by ATP-biotin
PKD2 = target: T2, PKD2 (Homo sapiens, UniProt Q9BZL6); experiment: KiNativ cellular kinase profiling; details: for Percent inhibition of kinase labeling by ATP-biotin: A375 cells, 1 μM, 3 hours, PKD2, labeling site Lys1; for inhibition at 1 µM: A-375, read-out: Percent inhibition of kinase labeling by ATP-biotin
T2 sequence (Q9BZL6 1-878): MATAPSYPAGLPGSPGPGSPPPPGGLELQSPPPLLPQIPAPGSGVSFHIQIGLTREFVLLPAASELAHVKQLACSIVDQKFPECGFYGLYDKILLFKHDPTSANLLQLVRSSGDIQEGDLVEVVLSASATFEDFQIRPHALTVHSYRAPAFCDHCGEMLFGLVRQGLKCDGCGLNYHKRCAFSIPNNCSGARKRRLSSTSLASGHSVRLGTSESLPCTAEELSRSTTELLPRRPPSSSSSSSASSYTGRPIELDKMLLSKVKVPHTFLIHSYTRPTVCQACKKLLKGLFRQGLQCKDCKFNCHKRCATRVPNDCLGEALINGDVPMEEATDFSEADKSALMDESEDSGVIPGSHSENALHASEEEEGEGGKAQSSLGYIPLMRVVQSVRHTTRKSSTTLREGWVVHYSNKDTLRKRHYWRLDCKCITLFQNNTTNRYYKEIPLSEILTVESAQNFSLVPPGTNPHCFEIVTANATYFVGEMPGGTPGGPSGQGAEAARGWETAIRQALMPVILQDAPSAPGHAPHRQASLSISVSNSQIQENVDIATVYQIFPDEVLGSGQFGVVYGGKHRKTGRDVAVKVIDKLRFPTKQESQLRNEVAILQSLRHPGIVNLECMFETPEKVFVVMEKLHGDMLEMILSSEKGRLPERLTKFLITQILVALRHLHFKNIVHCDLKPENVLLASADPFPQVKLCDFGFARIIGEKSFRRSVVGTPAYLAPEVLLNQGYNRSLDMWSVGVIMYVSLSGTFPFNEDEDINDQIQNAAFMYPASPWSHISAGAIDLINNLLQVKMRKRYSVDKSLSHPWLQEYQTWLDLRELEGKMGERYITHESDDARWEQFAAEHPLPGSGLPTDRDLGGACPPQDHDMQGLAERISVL

PHKg2 = target: T3, PHKg2 (Homo sapiens, UniProt P15735); experiment: KiNativ cellular kinase profiling; details: for Percent inhibition of kinase labeling by ATP-biotin: A375 cells, 1 μM, 3 hours, PHKg2, labeling site Lys1; for inhibition at 1 µM: A-375, read-out: Percent inhibition of kinase labeling by ATP-biotin
T3 sequence (P15735 1-406): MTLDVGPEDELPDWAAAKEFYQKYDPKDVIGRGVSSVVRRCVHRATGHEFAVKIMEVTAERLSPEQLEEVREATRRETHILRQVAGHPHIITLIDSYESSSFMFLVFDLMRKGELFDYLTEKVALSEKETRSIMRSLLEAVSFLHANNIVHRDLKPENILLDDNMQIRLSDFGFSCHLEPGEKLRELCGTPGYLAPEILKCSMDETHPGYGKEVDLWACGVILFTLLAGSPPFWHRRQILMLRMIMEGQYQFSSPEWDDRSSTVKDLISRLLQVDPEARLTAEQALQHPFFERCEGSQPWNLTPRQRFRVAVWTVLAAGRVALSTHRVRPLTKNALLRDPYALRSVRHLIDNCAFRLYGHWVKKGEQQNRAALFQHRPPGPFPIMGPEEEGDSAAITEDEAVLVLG

ZAK = ZAK (Homo sapiens, UniProt Q9NYL2); experiment: KiNativ cellular kinase profiling; details: for Percent inhibition of kinase labeling by ATP-biotin: A375 cells, 1 μM, 3 hours, ZAK, labeling site Lys1; for inhibition at 1 µM: A-375, read-out: Percent inhibition of kinase labeling by ATP-biotin
ITPK1 = target: T4, ITPK1 (Homo sapiens, UniProt Q13572); experiment: KiNativ cellular kinase profiling; details: for Percent inhibition of kinase labeling by ATP-biotin: A375 cells, 1 μM, 3 hours, ITPK1, labeling site ATP; for inhibition at 1 µM: A-375, read-out: Percent inhibition of kinase labeling by ATP-biotin
T4 sequence (Q13572 1-414): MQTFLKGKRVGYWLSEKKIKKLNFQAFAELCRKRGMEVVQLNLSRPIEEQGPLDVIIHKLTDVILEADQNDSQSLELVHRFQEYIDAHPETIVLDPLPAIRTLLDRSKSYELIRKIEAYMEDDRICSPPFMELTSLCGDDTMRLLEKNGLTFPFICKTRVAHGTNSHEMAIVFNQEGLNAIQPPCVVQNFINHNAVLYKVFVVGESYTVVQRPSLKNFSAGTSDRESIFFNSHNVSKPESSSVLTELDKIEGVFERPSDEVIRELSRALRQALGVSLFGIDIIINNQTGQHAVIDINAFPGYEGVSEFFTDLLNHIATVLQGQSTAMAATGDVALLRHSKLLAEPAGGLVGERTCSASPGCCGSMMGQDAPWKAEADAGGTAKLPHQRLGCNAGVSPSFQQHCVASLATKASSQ

[2] = system: c-Jun phosphorylation and Erk, p38, JNK, Akt, Stat, NF-κB and Rsk pathway nodes; experiment: microscopy-based cellular pathway profiling with phospho-specific antibodies; details: phospho-specific antibody microscopy
[3] = Hela cells, TNF-α stimulation, TR-FRET

Chain of ZAK (Q9NYL2 whole entry): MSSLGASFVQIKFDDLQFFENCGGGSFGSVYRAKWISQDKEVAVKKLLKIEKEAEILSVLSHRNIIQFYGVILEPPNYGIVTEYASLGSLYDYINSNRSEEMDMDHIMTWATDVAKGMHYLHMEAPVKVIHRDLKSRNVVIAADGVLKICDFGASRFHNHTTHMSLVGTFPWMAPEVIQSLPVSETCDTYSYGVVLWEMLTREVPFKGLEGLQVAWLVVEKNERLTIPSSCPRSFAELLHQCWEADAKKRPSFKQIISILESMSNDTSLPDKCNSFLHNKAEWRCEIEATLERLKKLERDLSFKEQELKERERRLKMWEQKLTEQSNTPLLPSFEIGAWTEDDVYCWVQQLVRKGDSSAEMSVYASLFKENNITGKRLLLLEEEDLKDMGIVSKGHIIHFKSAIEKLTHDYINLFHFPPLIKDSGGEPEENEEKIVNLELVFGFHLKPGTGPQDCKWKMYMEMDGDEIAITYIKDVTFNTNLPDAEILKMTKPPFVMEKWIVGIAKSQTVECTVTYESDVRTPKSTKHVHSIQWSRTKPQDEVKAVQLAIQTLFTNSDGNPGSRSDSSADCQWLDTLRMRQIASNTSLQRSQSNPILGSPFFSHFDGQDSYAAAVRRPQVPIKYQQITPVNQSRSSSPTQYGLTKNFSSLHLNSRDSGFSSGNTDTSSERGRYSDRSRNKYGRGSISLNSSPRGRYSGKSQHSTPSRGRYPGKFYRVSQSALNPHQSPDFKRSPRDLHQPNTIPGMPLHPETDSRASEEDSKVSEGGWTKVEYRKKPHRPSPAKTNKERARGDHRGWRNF
Chain of MARK2 (Q7KZI7 whole entry): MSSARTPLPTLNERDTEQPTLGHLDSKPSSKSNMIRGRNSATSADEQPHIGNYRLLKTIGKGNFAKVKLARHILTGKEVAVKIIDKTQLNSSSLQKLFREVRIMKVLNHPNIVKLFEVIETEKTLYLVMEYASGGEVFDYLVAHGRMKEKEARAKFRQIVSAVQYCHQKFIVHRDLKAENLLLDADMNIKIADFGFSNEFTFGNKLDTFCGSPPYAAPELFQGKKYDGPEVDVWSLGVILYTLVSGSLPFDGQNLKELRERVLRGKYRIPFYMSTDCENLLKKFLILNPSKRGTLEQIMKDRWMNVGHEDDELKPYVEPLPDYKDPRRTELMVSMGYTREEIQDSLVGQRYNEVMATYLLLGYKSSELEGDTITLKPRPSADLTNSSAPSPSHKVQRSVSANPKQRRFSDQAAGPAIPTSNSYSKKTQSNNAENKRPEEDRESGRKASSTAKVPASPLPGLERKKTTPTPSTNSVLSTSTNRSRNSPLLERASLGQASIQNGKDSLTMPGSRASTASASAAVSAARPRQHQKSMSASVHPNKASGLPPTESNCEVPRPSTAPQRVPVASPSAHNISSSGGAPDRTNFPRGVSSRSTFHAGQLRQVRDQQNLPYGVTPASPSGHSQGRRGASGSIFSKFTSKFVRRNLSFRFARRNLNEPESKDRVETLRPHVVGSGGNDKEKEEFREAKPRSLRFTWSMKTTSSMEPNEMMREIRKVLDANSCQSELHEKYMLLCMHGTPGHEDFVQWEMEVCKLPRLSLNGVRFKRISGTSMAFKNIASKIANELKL
Chain of GSK3B (P49841 whole entry): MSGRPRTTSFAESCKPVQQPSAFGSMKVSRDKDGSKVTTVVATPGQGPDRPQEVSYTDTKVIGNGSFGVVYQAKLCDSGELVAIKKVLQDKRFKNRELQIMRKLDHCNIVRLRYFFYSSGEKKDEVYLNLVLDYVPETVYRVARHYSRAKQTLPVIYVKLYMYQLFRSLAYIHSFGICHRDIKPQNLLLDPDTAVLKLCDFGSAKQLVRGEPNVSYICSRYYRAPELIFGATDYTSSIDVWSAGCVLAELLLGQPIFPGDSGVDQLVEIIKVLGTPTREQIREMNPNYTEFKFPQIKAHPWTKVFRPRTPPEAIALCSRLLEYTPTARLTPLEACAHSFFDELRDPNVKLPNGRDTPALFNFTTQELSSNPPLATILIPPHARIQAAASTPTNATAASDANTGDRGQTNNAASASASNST
Chain of ZC2/TNIK (Q9UKE5 whole entry): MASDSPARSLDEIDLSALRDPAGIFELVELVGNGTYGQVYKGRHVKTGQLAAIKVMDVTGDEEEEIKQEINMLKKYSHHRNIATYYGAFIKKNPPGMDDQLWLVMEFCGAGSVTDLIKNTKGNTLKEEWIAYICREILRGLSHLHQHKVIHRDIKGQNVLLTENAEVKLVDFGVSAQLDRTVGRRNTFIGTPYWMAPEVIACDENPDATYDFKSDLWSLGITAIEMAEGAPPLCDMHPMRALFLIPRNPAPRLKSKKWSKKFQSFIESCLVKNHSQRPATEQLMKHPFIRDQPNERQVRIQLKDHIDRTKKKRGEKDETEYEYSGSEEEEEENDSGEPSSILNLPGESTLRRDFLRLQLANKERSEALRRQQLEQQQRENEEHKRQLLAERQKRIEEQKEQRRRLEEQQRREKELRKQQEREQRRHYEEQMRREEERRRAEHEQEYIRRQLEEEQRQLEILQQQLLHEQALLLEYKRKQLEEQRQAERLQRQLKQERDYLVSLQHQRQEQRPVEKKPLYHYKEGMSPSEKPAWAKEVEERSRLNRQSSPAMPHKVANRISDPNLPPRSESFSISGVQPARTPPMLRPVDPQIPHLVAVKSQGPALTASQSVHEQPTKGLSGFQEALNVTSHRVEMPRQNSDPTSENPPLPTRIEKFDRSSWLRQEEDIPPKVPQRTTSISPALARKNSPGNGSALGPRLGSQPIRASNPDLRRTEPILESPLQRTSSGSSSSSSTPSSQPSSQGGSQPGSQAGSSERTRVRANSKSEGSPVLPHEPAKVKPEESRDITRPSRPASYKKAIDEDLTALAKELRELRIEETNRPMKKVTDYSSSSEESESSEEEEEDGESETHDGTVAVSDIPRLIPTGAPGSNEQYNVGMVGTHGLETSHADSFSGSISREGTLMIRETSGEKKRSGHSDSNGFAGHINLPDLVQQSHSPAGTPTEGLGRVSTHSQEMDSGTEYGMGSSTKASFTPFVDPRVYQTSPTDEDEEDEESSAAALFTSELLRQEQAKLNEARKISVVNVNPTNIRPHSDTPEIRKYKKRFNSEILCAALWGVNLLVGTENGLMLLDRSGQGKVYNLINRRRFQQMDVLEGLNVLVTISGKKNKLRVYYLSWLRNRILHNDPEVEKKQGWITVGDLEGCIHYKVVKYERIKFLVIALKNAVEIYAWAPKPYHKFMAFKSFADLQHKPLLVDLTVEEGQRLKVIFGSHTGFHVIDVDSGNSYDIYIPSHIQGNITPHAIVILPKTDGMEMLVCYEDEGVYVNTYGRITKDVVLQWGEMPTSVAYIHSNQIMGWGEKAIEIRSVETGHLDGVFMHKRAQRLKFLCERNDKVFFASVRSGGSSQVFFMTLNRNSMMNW

SMILES	Percent inhibition of kinase labeling by ATP-biotin (CK1d,CK1e) [%]	Percent inhibition of kinase labeling by ATP-biotin (GSK3B) [%]	EC50 [1, 3] [nM]	Percent inhibition of kinase labeling by ATP-biotin (MARK2,MARK3) [%]	Percent inhibition of kinase labeling by ATP-biotin (MARK2) [%]	Percent inhibition of kinase labeling by ATP-biotin (AurA) [%]	Percent inhibition of kinase labeling by ATP-biotin (ZC2/TNIK) [%]	Percent inhibition of kinase labeling by ATP-biotin (PKD2) [%]	Percent inhibition of kinase labeling by ATP-biotin (PHKg2) [%]	Percent inhibition of kinase labeling by ATP-biotin (ZAK) [%]	inhibition at 1 µM (GSK3B) [%]	EC50 ([1]; Homo sapiens, HeLa) [nM]	inhibition at 1 µM (MARK2) [%]	inhibition at 1 µM (AurA) [%]	inhibition at 1 µM (ZC2/TNIK) [%]	inhibition at 1 µM (PKD2) [%]	inhibition at 1 µM (PHKg2) [%]	inhibition at 1 µM (ZAK) [%]	inhibition at 1 µM (ITPK1) [%]	on-/off-pathway activity in cellular pathway profiling [2]	also measured
CCC(=O)Nc1cccc(C(=O)Nc2ccc(Nc3nccc(-c4cccnc4)n3)cc2)c1 [JNK-IN-6]	32.4	23.6	6760	22.9	13.4	9.9	−15.9	12	28	3	–	–	–	–	–	–	–	–	–	–	Percent inhibition of kinase labeling by ATP-biotin (ITPK1): 27%
CN(C)C/C=C/C(=O)Nc1cccc(C(=O)Nc2ccc(Nc3nccc(-c4cccnc4)n3)cc2)c1 [JNK-IN-7]	8.4	–	–	26.5	–	–	–	–	–	–	12.3	130	23.6	20.9	20.9	13.6	-7	15.5	-0.2	only on-pathway activity	–
Cc1cc(NC(=O)c2cccc(NC(=O)/C=C/CN(C)C)c2)ccc1Nc1nccc(-c2cccnc2)n1 [JNK-IN-8]	−21.8	–	–	13.9	–	–	–	–	–	–	-8.5	486	9.6	-8	9.9	4.9	-0.8	-7.8	24.6	only on-pathway activity	–
CN(C)C/C=C/C(=O)Nc1cccc(C(=O)Nc2ccc(Nc3nccc(-c4c(-c5ccccc5)nn5ccccc45)n3)cc2)c1 [JNK-IN-11]	88.4	–	–	0.4	–	–	–	–	–	–	67.1	48	20.8	68.2	> 80	40.9	-76	84.4	-0.7	off-pathway activity	–
CN(C)C/C=C/C(=O)Nc1cccc(C(=O)Nc2ccc(Nc3nccc(/C(C#N)=C4\Nc5ccccc5S4)n3)cc2)c1 [JNK-IN-12]	−75	−29.6	605	−38.7	−41.1	−23	−8.9	−79	−94.1	−40.2	–	–	–	–	–	–	–	–	–	only on-pathway activity	Percent inhibition of kinase labeling by ATP-biotin (ITPK1): 8.6%
